Experimental data published in ChEMBL document CHEMBL1137092, “Synthesis and evaluation of two 18F-labeled 6-iodo-2-(4'-N,N-dimethylamino)phenylimidazo[1,2-a]pyridine derivatives as prospective radioligands for beta-amyloid in Alzheimer's disease” (J Med Chem, 2004).
Several values for one entry are separate records, joined by “and”; a condition that tells them apart may be missing. Equal values may be shown once. One block for each compound: values may come before it.

Experiments:
[1] = species on record: Mus musculus; assay: Residual activity in mice at 120 minutes, expressed as [(ID%-kg)/g] (Radiolabeled compound); assay type: ADME, organism-based; conditions: in vivo, 2 h
How it was run: (§1)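 Male ICR mice (2–3 months, 20–30 g) under 1% isoflurane, body temperature held at 36–37 °C. No-carrier-added 18F ligand (400–450 μCi) in 0.9% saline with 0.1% Tween given via tail-vein catheter. Dynamic small-animal PET for 1–2 h. Brain and skull time-activity curves were averaged over four mice and fitted to a double-exponential model; bone uptake was fitted linearly or exponentially.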

[2] = species on record: Mus musculus; assay: Time at maximum activity in mice (Radiolabeled compound); assay type: ADME, organism-based; conditions: in vivo; how it was run: as §1
[3] = tested on: Mus musculus; assay: Compound was evaluated for rate of bone uptake after administration of radiolabeled in mice (Radiolabeled compound); assay type: ADME, organism-based, Bone element; conditions: in vivo; how it was run: as §1
[4] = species on record: Mus musculus; assay: Compound was evaluated for washout rate in mice after radiolabeled ligand injected; assay type: ADME, organism-based; conditions: in vivo; how it was run: as §1
[5] = tested on: Mus musculus; assay: Maximum activity (i.v.) after in mice, expressed as [(ID%-kg)/g] (Radiolabeled compound); assay type: ADME, organism-based; conditions: in vivo, iv; how it was run: as §1
[6] = Compound was evaluated for distribution coefficient (logD) measured at pH7.4; assay type: physicochemical; conditions: octanol/water, pH 7.4
How it was run: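 Shake-flask partition: ligand (3–5 mg) in 0.1 M sodium phosphate pH 7.4 (6.0 mL) with n-octanol (1.0 mL). Vortexed 1 min, shaken 1 min, filtered, left 10 min at RT, centrifuged 5000g for 10 min. Value is the ratio of organic-phase to aqueous-phase concentration.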

[7] = Compound (i.v.) was evaluated for elimination rate constants in brainstem of rhesus monkeys (Radiolabeled compound); assay type: ADME, tissue-based, Brain; conditions: cercopithecidae, iv, read-out: Activity (converted)
How it was run: (§2)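 Rhesus monkey with urinary catheter; ECG, temperature, heart and respiration rates monitored. A 32 min 68Ge transmission scan was taken for attenuation correction. 18F ligand (2.9 mCi) given iv. Dynamic 3D head PET ran 120 min (33 frames, 30 s–5 min). Regional uptake and elimination rate constants were fitted from time-activity curves.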

[8] = Compound (i.v.) was evaluated for elimination rate constants in cerebellum of rhesus monkeys (Radiolabeled compound); assay type: ADME, tissue-based; conditions: cercopithecidae, iv; how it was run: as §2
[9] = Compound (i.v.) was evaluated for elimination rate constants in frontal cortex of rhesus monkey (Radiolabeled compound); assay type: ADME, tissue-based; conditions: cercopithecidae, iv, read-out: Activity (converted); how it was run: as §2
[10] = Compound (i.v.) was evaluated for elimination rate constants in jaw bone of rhesus monkeys; NA = not active (Radiolabeled compound); assay type: ADME, tissue-based, Bone element; conditions: cercopithecidae, iv; how it was run: as §2
[11] = Compound (i.v.) was evaluated for elimination rate constants in striatum of rhesus monkey (Radiolabeled compound); assay type: ADME, tissue-based; conditions: cercopithecidae, iv; how it was run: as §2
[12] = Compound (i.v.) was evaluated for uptake rate constants in brainstem of rhesus monkeys (Radiolabeled compound); assay type: ADME, tissue-based, Brain; conditions: cercopithecidae, iv; how it was run: as §2
[13] = Compound (i.v.) was evaluated for uptake rate constants in cerebellum of rhesus monkeys (Radiolabeled compound); assay type: ADME, tissue-based; conditions: cercopithecidae, iv; how it was run: as §2
[14] = Compound (i.v.) was evaluated for uptake rate constants in frontal cortex of rhesus monkey (Radiolabeled compound); assay type: ADME, tissue-based; conditions: cercopithecidae, iv; how it was run: as §2
[15] = Compound (i.v.) was evaluated for uptake rate constants in jaw bone of rhesus monkey (Radiolabeled compound); assay type: ADME, tissue-based, Bone element; conditions: cercopithecidae, iv; how it was run: as §2
[16] = Compound (i.v.) was evaluated for uptake rate constants in striatum of rhesus monkeys (Radiolabeled compound); assay type: ADME, tissue-based; conditions: cercopithecidae, iv; how it was run: as §2
[17] = tested on: Mus musculus; assay: Compound (i.v.) was tested for maximum activity in mice (Radiolabeled compound); assay type: ADME, organism-based; conditions: in vivo, iv; how it was run: as §1
[18] = tested on: Mus musculus; assay: Compound was evaluated for elimination rate constants in vivo in whole blood of normal mice (Radiolabeled compound); assay type: ADME, organism-based
How it was run: (§3)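 Normal mice given 18F ligand iv during PET. Serial blood samples (10–35 μL) were taken and analysed by reverse-phase HPLC for parent, lipophilic and polar radioactive components. Parent, lipophilic and total curves were fitted to single-exponential decay; the polar metabolite curve was fitted double-exponentially to give rate constants.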

[19] = species on record: Mus musculus; assay: Compound was evaluated for rate of bone uptake in mice (Radiolabeled compound); assay type: ADME, organism-based, Bone element; conditions: in vivo; how it was run: as §1
[20] = tested on: Mus musculus; assay: Compound was evaluated for uptake rate constants in vivo in whole blood of normal mice (Radiolabeled compound); assay type: ADME, organism-based; how it was run: as §3
[21] = tested on: Mus musculus; assay: Compound was evaluated for uptake rate constants in vivo in whole blood of normal mice; NA = not active (Radiolabeled compound); assay type: ADME, organism-based; how it was run: as §3
[22] = species on record: Mus musculus; assay: Compound was evaluated for washout rate in mice (Radiolabeled compound); assay type: ADME, organism-based; conditions: in vivo; how it was run: as §1
[23] = species on record: Mus musculus; assay: Compound was evaluated for rate of bone uptake in mice; NA - not active (Radiolabeled compound); assay type: ADME, organism-based, Bone element; conditions: in vivo
[24] = species on record: Mus musculus; assay: Maximum activity in mice, expressed as [(ID%-kg)/g] (Radiolabeled compound); assay type: ADME, organism-based; conditions: in vivo; how it was run: as §1

Activity [1]: 0.0479 | Activity [2]: 1.83 min | Activity [3]: 0.00728 min⁻¹ | Activity [4]: 0.127 min⁻¹ | Activity [5]: 0.157 | logD [6]: 4.6
SMILES: CN(CCCF)c1ccc(-c2cn3cc(I)ccc3n2)cc1

k el [7]: 0.000813 s⁻¹ | Activity [8]: 0.0854 min⁻¹ | k el [9]: 0.00101 s⁻¹ | Activity [10]: Not Active | Activity [11]: 0.0859 min⁻¹ | Activity [12]: 1 min⁻¹ | Activity [13]: 1.09 min⁻¹ | Activity [14]: 0.859 min⁻¹ | Activity [15]: 0.373 min⁻¹ | Activity [16]: 0.972 min⁻¹ | Activity [1]: 0.111 | Activity [17]: 0.5 min | Activity [19]: 0.0016 min⁻¹ | Activity [20]: 0.576 min⁻¹ | Activity [21]: Not Active | Activity [22]: 0.334 min⁻¹ | Activity [5]: 0.161 | logD [6]: 4.41
SMILES: CN(CCF)c1ccc(-c2cn3cc(I)ccc3n2)cc1
Activity [18]: 1.14 min⁻¹ and 0.722 min⁻¹ and 0.801 min⁻¹

Activity [1]: 0.0108 | Activity [2]: 2 min | Activity [23]: Not Active | Activity [22]: 0.122 min⁻¹ | Activity [24]: 0.216 | logD [6]: 3.58
SMILES: CN(C)c1ccc(-c2cn3cc([125I])ccc3n2)cc1
